Reference: ChEMBL document CHEMBL4837231, “Development of peptide epoxyketones as selective immunoproteasome inhibitors” (Eur J Med Chem, 2021)

How the values were obtained:
[1] = biological target: T1, Proteasome subunit beta type-8 (Homo sapiens, UniProt P28062); experiment: Inhibition of human proteasome subunit beta-5i chymotrypsin like activity using SUC-ANW-AMC as flurogenic substrate preincubated for 15 mins followed by substrate addition and measured after 1 hr by fluorescence assay
T1 sequence (P28062 whole entry): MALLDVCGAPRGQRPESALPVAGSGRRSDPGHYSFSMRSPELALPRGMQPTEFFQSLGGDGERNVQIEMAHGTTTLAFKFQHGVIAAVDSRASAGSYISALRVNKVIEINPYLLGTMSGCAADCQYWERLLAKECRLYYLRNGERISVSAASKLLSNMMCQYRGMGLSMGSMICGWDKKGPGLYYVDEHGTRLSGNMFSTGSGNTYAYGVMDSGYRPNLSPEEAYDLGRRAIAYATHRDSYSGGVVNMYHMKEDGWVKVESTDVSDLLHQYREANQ
Procedure, shortened: (§1)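 Immunoproteasome derived from human PBMC, added at 1 μg/mL (pre-dilution) in 100 mM Tris-HCl pH 7.5. Compounds were diluted to a 10% DMSO solution. After 15 min preincubation at 25 °C, AMC substrate added (100 µM final) and incubated 1 h at 25 °C. Read at ex 355/em 460 nm; IC50 by sigmoidal variable-slope fitting.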

[2] = Selectivity ratio of IC50 for chymotrypsin-like activity of human 20s proteasome beta 5c subunit to IC50 for human proteasome subunit beta-5i chymotrypsin like activity
[3] = biological target: T2, Proteasome Macropain subunit MB1 (Homo sapiens, UniProt P28074); experiment: Inhibition of chymotrypsin-like activity of human 20s proteasome beta 5c subunit using suc-WLA-AMC as flurogenic substrate preincubated for 15 mins followed by substrate addition and measured after 1 hr by fluorescence assay
T2 sequence (P28074 whole entry): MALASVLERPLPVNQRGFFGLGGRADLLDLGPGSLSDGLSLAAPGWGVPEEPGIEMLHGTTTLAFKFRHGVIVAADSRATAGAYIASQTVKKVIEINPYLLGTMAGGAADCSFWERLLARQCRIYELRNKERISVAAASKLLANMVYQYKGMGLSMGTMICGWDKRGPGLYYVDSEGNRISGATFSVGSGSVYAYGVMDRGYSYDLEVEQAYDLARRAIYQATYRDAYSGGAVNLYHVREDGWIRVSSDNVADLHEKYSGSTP
Procedure, shortened: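 Constitutive proteasome isolated from human hepatic cells, added at 40 μg/mL (pre-dilution) in 100 mM Tris-HCl pH 7.5. Compounds came from DMSO diluted in water (10% DMSO solution). Preincubated 15 min at 25 °C, then AMC substrate added (100 µM final) for 1 h at 25 °C. Fluorescence read at 355 nm excitation and 460 nm emission; IC50 from a variable-slope sigmoidal fit.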

MM1.S = experiment: Antiproliferative activity against human MM1.S cells assessed as inhibition of cell proliferation after 72 hrs by MTS assay; type: functional, cell-based
Procedure, shortened: (§2)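 Cells grown in RPMI-1640 with 10% FBS and penicillin/streptomycin at 37 °C, 5% CO2. Seeded per well at 5×10³ (RPMI-8226) or 3×10⁴ (MM.1S), then exposed 72 h to graded compound concentrations or 0.2% DMSO vehicle. MTS/PMS added for 2–4 h; absorbance at 490 nm minus 690 nm. Inhibition = (Acontrol−Asample)/Acontrol; IC50 by sigmoidal variable-slope regression.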

[4] = biological target: T3, Proteasome subunit beta type-9 (Homo sapiens, UniProt P28065); experiment: Inhibition of human caspase-like activity of 20s proteasome beta 1i subunit using SUC-PAL-AMC as flurogenic substrate preincubated for 15 mins followed by substrate addition and measured after 1 hr by fluorescence assay; procedure, shortened: as §1
T3 sequence (P28065 whole entry): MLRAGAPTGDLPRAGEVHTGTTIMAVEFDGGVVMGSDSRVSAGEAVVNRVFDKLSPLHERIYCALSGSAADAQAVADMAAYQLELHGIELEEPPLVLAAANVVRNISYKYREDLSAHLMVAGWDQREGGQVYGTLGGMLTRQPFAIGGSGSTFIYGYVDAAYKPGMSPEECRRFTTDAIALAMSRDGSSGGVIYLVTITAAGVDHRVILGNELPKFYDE

[5] = biological target: T4, Proteasome subunit beta type-10 (Homo sapiens, UniProt P40306); experiment: Inhibition of human trypsin-like activity of 20s proteasome beta 2i subunit using SUC-VGR-AMC as flurogenic substrate preincubated for 15 mins followed by substrate addition and measured after 1 hr by fluorescence assay
T4 sequence (P40306 whole entry): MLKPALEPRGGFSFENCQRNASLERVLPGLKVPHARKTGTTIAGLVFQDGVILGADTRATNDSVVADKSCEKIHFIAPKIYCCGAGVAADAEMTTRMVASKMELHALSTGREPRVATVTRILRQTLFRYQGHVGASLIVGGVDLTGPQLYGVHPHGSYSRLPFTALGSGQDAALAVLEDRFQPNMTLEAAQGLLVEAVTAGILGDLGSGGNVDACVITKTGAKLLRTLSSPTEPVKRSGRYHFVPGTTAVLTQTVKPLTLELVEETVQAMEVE
Procedure, shortened: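 Immunoproteasome derived from human PBMC, added at 1 μg/mL (pre-dilution) in 100 mM Tris-HCl pH 7.5. Compounds were diluted to a 10% DMSO solution. After 15 min preincubation at 25 °C, AMC substrate added (100 µM final) and incubated 1 h at 25 °C.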

RPMI-8226 = experiment: Antiproliferative activity against human RPMI-8226 cells assessed as inhibition of cell proliferation after 72 hrs by MTS assay; type: functional, cell-based; settings: RPMI-8226, 72 h; procedure, shortened: as §2
[6] = Inhibition of 20s proteasome beta 5c subunit (unknown origin); parameters: species or system Homo sapiens

## COc1ccc(C[C@H](NC(=O)[C@H](C)NC(=O)N2CCCC2)C(=O)N[C@@H](Cc2ccccc2)C(=O)[C@@]2(C)CO2)cc1
[1]
  IC50: 246 nM
[2]
  Ratio IC50: 2
[3]
  IC50: 498 nM

## COc1ccc(C[C@H](NC(=O)[C@H](C)NC(=O)N2CCC(NC(=O)c3nccs3)CC2)C(=O)N[C@@H](CC2CCCCC2)C(=O)[C@@]2(C)CO2)cc1
[1]
  IC50: 129 nM
[2]
  Ratio IC50: 1.9
[3]
  IC50: 245 nM

## COc1ccc(C[C@H](NC(=O)[C@@H](C)NC(=O)N2CCC(OC)C2)C(=O)N[C@@H](Cc2ccccc2)C(=O)[C@@]2(C)CO2)cc1 (stereo partly drawn)
[1]
  IC50: 44.5 nM
[2]
  Ratio IC50: 24.8
[3]
  IC50: 1110 nM

## COc1ccc(C[C@H](NC(=O)[C@H](C)NC(=O)N2CCC(OC)CC2)C(=O)N[C@@H](Cc2ccccc2)C(=O)[C@@]2(C)CO2)cc1
[1]
  IC50: 18.9 nM
[2]
  Ratio IC50: 3.9
[3]
  IC50: 74 nM

## C[C@H](NC(=O)N1CCC(NC(=O)c2nccs2)CC1)C(=O)N[C@@H](Cc1c[nH]c2ccccc12)C(=O)N[C@@H](Cc1ccccc1)C(=O)[C@@]1(C)CO1
MM1.S
  IC50: 110 nM
[4]
  IC50: 0.154 µM
[5]
  IC50: > 10 µM
[1]
  IC50: 21.1 nM
RPMI-8226
  IC50: 110 nM
[2]
  Ratio IC50: 1.2
[3]
  IC50: 25.6 nM

## COc1ccc(C[C@H](NC(=O)[C@@H](C)NC(=O)N2CCC[C@@H](OC)C2)C(=O)N[C@@H](Cc2ccccc2)C(=O)[C@@]2(C)CO2)cc1
MM1.S
  IC50: 220 nM
[4]
  IC50: 4.27 µM
[5]
  IC50: > 10 µM
[1]
  IC50: 29.9 nM
RPMI-8226
  IC50: 680 nM
[2]
  Ratio IC50: 8.2
[3]
  IC50: 244 nM

## COc1ccc(C[C@H](NC(=O)[C@@H](C)NC(=O)n2c3ccccc3c3ccccc32)C(=O)N[C@@H](Cc2ccccc2)C(=O)[C@@]2(C)CO2)cc1
[1]
  IC50: 38.2 nM
[2]
  Ratio IC50: 1.9
[3]
  IC50: 71.7 nM

## COc1ccc(C[C@H](NC(=O)[C@@H](C)NC(=O)N2CC[C@@H](OC)C2)C(=O)N[C@@H](Cc2ccccc2)C(=O)[C@@]2(C)CO2)cc1
[1]
  IC50: 66 nM
[2]
  Ratio IC50: 22.5
[3]
  IC50: 1480 nM

## COc1ccc(C[C@H](NC(=O)[C@@H](C)NC(=O)N2CCC[C@H](OC)C2)C(=O)N[C@@H](Cc2ccccc2)C(=O)[C@@]2(C)CO2)cc1
[1]
  IC50: 37.7 nM
[2]
  Ratio IC50: 4.3
[3]
  IC50: 163 nM

## C[C@@H](NC(=O)N1CCC(NC(=O)c2nccs2)CC1)C(=O)N[C@@H](Cc1c[nH]c2ccccc12)C(=O)N[C@@H](CC1CCCCC1)C(=O)[C@@]1(C)CO1
[1]
  IC50: 719 nM
[2]
  Ratio IC50: 1.5
[3]
  IC50: 1080 nM

## C[C@@H](NC(=O)N1CCC(NC(=O)c2nccs2)CC1)C(=O)N[C@@H](Cc1c[nH]c2ccccc12)C(=O)N[C@@H](Cc1ccccc1)C(=O)[C@@]1(C)CO1
[1]
  IC50: 323 nM
[2]
  Ratio IC50: 1.5
[3]
  IC50: 468 nM

## COc1ccc(C[C@H](NC(=O)[C@@H](C)NC(=O)N2CC[C@H](OC)C2)C(=O)N[C@@H](Cc2ccccc2)C(=O)[C@@]2(C)CO2)cc1
MM1.S
  IC50: 1370 nM
[4]
  IC50: 5.77 µM
[5]
  IC50: > 10 µM
[1]
  IC50: 25.1 nM
RPMI-8226
  IC50: 1880 nM
[2]
  Ratio IC50: 24.1
[3]
  IC50: 606 nM

## COc1ccc(C[C@H](NC(=O)[C@H](C)NC(=O)n2c3ccccc3c3ccccc32)C(=O)N[C@@H](Cc2ccccc2)C(=O)[C@@]2(C)CO2)cc1
[1]
  IC50: 61 nM
[2]
  Ratio IC50: 0.6
[3]
  IC50: 35.5 nM

## COc1ccc(C[C@H](NC(=O)[C@@H](C)NC(=O)N2CCc3ccccc3C2)C(=O)N[C@@H](Cc2ccccc2)C(=O)[C@@]2(C)CO2)cc1
[1]
  IC50: 80.7 nM
[2]
  Ratio IC50: 11.9
[3]
  IC50: 959 nM

## COc1ccc(C[C@H](NC(=O)[C@@H](C)NC(=O)N2CCCC2)C(=O)N[C@@H](Cc2ccccc2)C(=O)[C@@]2(C)CO2)cc1
[1]
  IC50: 62.9 nM
[2]
  Ratio IC50: 21.2
[3]
  IC50: 1330 nM

## COc1ccc(C[C@H](NC(=O)[C@@H](C)NC(=O)N2CCC(OC)CC2)C(=O)N[C@@H](Cc2ccccc2)C(=O)[C@@]2(C)CO2)cc1
MM1.S
  IC50: 1790 nM
[4]
  IC50: > 10 µM
[5]
  IC50: > 10 µM
[1]
  IC50: 26 nM
RPMI-8226
  IC50: 1920 nM
[2]
  Ratio IC50: 24.9
[3]
  IC50: 647 nM

## COc1ccc(C[C@H](NC(=O)[C@@H](C)NC(=O)N2CCC(NC(=O)c3nccs3)CC2)C(=O)N[C@@H](CC2CCCCC2)C(=O)[C@@]2(C)CO2)cc1
[1]
  IC50: 718 nM
[2]
  Ratio IC50: 3.8
[3]
  IC50: 2710 nM

## COc1ccc(C[C@H](NC(=O)[C@H](C)NC(=O)N2CCC(OC)C2)C(=O)N[C@@H](Cc2ccccc2)C(=O)[C@@]2(C)CO2)cc1 (stereo partly drawn)
[1]
  IC50: 56.8 nM
[2]
  Ratio IC50: 5.2
[3]
  IC50: 293 nM

## C[C@H](NC(=O)N1CCC(NC(=O)c2nccs2)CC1)C(=O)N[C@@H](Cc1c[nH]c2ccccc12)C(=O)N[C@@H](CC1CCCCC1)C(=O)[C@@]1(C)CO1
[1]
  IC50: 245 nM
[2]
  Ratio IC50: 0.9
[3]
  IC50: 216 nM

## COc1ccc(C[C@H](NC(=O)[C@H](C)NC(=O)N2CCc3ccccc3C2)C(=O)N[C@@H](Cc2ccccc2)C(=O)[C@@]2(C)CO2)cc1
[1]
  IC50: 37.8 nM
[2]
  Ratio IC50: 1.8
[3]
  IC50: 69.7 nM

## COc1ccc(C[C@H](NC(=O)[C@H](C)NC(=O)CN2CCOCC2)C(=O)N[C@@H](Cc2ccccc2)C(=O)[C@@]2(C)CO2)cc1
[6]
  IC50: 422 nM
RPMI-8226
  IC50: 680 nM
